Activity calls are given as the source filed them. No cut-off for these calls is given here.
Key:
[1] = Toxicity in Glucocorticoid-induced C57BL/6 mouse bone loss model assessed as adverse effect by measuring mouse with skin lesions at 10 mg/kg/day, po treatment initiated 3 days prior to glucocorticoid challenge measured after 2 weeks; assay type: organism-based; details: in vivo, 408 h, time 17 day
Summary of the method: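 Female C57BL/6 mice, 4 months old; oral gavage 10 mg/kg 5 times per week from 3 days before placebo or prednisolone (2.1 mg/kg/d) pellet implantation. Mice scored for development of skin lesions during the study.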

[2] = tested on: Mus musculus; experiment: In vivo inhibition of Glucocorticoid-induced bone loss in C57BL/6 mouse assessed as prevention of bone loss by measuring increase in bone mineral density at 10 mg/kg/day, po treatment initiated 3 days prior to glucocorticoid challenge measured after 2 weeks; assay type: functional, organism-based; details: time 17.0 day
Summary of the method: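 Female C57BL/6 mice, 4 months old, randomized; oral gavage 10 mg/kg 5 times per week, starting 3 days before subcutaneous slow-release pellet (placebo or prednisolone 2.1 mg/kg/d). Total-body BMD (head and tail excluded) by DEXA after 2 weeks; analysis blinded. Two-way ANOVA with Tukey post hoc, N = 9–10.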

[3] = molecular target: Protein-tyrosine kinase 2-beta (Homo sapiens, UniProt Q14289); experiment: Inhibition of Pyk2 kinase (unknown origin) by bioluminescent ADP-Glo kinase assay
Chain of Protein-tyrosine kinase 2-beta (Q14289 whole entry): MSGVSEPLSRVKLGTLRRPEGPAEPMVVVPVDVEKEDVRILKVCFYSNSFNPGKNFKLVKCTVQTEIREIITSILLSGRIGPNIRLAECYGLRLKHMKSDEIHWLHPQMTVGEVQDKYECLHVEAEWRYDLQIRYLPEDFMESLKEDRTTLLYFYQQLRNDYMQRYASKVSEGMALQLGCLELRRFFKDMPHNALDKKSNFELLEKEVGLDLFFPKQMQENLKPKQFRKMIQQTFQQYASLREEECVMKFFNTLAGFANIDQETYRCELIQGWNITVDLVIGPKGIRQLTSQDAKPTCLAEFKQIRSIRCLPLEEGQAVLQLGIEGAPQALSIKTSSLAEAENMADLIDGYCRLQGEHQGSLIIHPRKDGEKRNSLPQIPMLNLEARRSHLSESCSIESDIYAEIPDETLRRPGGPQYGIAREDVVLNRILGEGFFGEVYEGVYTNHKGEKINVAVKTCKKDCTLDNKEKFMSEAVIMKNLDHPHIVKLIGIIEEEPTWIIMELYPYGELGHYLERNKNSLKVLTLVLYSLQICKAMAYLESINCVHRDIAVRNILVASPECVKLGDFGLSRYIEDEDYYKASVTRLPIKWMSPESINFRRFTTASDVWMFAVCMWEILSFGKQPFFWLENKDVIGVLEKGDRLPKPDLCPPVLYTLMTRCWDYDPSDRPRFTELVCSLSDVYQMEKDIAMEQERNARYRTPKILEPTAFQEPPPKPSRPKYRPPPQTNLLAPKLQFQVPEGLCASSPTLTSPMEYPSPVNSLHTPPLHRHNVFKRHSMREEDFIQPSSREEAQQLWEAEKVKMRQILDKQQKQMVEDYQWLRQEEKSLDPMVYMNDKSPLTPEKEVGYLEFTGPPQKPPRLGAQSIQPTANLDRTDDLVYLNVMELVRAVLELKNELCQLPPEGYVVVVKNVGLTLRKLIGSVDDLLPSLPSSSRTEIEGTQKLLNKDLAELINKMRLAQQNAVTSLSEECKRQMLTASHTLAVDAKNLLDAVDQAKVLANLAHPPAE
Summary of the method: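 ADP-Glo luminescent read-out of ADP formation, run per kit instructions; inhibitors tested as 8-point half-log dilution series, 1 uM down to 0.316 nM. IC50 obtained by fitting dose–response curves with an [inhibitor] vs normalized response model; each compound tested at least 3 times.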

[4] = Toxicity in Glucocorticoid-induced C57BL/6 mouse bone loss model assessed as circulating organ toxicity in serum by measuring calcium at 10 mg/kg/day, po treatment initiated 3 days prior to glucocorticoid challenge measured after 2 weeks; assay type: organism-based; details: in vivo, 408 h, time 17 day
Summary of the method: (§1)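 Same mouse regimen: 4-month-old female C57BL/6, gavage 10 mg/kg 5×/week, prednisolone 2.1 mg/kg/d or placebo pellets. At study end, blood collected after isoflurane sedation and euthanasia. 14-parameter Comprehensive Diagnostic Profile analyser panel on plasma. Untreated and vehicle mice served as controls. N = 9–10, mean ± SD.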

[5] = Toxicity in Glucocorticoid-induced C57BL/6 mouse bone loss model assessed as circulating organ toxicity in serum by measuring amylase at 10 mg/kg/day, po treatment initiated 3 days prior to glucocorticoid challenge measured after 2 weeks; assay type: organism-based; details: in vivo, 408 h, time 17 day; summary of the method: as §1
[6] = Toxicity in Glucocorticoid-induced C57BL/6 mouse bone loss model assessed as circulating organ toxicity in serum by measuring alkaline phosphatase at 10 mg/kg/day, po treatment initiated 3 days prior to glucocorticoid challenge measured after 2 weeks; assay type: organism-based; details: in vivo, 408 h, time 17 day; summary of the method: as §1
[7] = Toxicity in Glucocorticoid-induced C57BL/6 mouse bone loss model assessed as circulating organ toxicity in serum by measuring […] at 10 mg/kg/day, po treatment initiated 3 days prior to glucocorticoid challenge measured after 2 weeks; assay type: organism-based; details: in vivo, 408 h, time 17 day; summary of the method: as §1
[8] = Toxicity in Glucocorticoid-induced C57BL/6 mouse bone loss model assessed as circulating organ toxicity in serum by measuring Albumin at 10 mg/kg/day, po treatment initiated 3 days prior to glucocorticoid challenge measured after 2 weeks; assay type: organism-based; details: in vivo, 408 h, time 17 day; summary of the method: as §1
[9] = Toxicity in Glucocorticoid-induced C57BL/6 mouse bone loss model assessed as circulating organ toxicity in serum by measuring sodium at 10 mg/kg/day, po treatment initiated 3 days prior to glucocorticoid challenge measured after 2 weeks; assay type: organism-based; details: in vivo, 408 h, time 17 day; summary of the method: as §1
[10] = Toxicity in Glucocorticoid-induced C57BL/6 mouse bone loss model assessed as circulating organ toxicity in serum by measuring potassium at 10 mg/kg/day, po treatment initiated 3 days prior to glucocorticoid challenge measured after 2 weeks; assay type: organism-based; details: in vivo, 408 h, time 17 day; summary of the method: as §1
[11] = Toxicity in Glucocorticoid-induced C57BL/6 mouse bone loss model assessed as adverse effect at 10 mg/kg/day, po treatment initiated 3 days prior to glucocorticoid challenge measured after 2 weeks; assay type: organism-based; details: in vivo, 408 h, time 17 day
[12] = Toxicity in Glucocorticoid-induced C57BL/6 mouse bone loss model assessed as circulating organ toxicity in serum by measuring glucose at 10 mg/kg/day, po treatment initiated 3 days prior to glucocorticoid challenge measured after 2 weeks; assay type: organism-based; details: in vivo, 408 h, time 17 day; summary of the method: as §1
[13] = Toxicity in Glucocorticoid-induced C57BL/6 mouse bone loss model assessed as circulating organ toxicity in serum by measuring Total protein at 10 mg/kg/day, po treatment initiated 3 days prior to glucocorticoid challenge measured after 2 weeks; assay type: organism-based; details: in vivo, 408 h, time 17 day; summary of the method: as §1
[14] = Toxicity in Glucocorticoid-induced C57BL/6 mouse bone loss model assessed as circulating organ toxicity in serum by measuring phosphorus at 10 mg/kg/day, po treatment initiated 3 days prior to glucocorticoid challenge measured after 2 weeks; assay type: organism-based; details: in vivo, 408 h, time 17 day; summary of the method: as §1
[15] = Toxicity in Glucocorticoid-induced C57BL/6 mouse bone loss model assessed as circulating organ toxicity in serum by measuring blood urea nitrogen at 10 mg/kg/day, po treatment initiated 3 days prior to glucocorticoid challenge measured after 2 weeks; assay type: organism-based; details: in vivo, 408 h, time 17 day; summary of the method: as §1
[16] = Toxicity in Glucocorticoid-induced C57BL/6 mouse bone loss model assessed as circulating organ toxicity in serum by measuring total bilirubin at 10 mg/kg/day, po treatment initiated 3 days prior to glucocorticoid challenge measured after 2 weeks; assay type: organism-based; details: in vivo, 408 h, time 17 day; summary of the method: as §1
[17] = Toxicity in Glucocorticoid-induced C57BL/6 mouse bone loss model assessed as circulating organ toxicity in serum by measuring creatinine at 10 mg/kg/day, po treatment initiated 3 days prior to glucocorticoid challenge measured after 2 weeks; assay type: organism-based; details: in vivo, 408 h, time 17 day; summary of the method: as §1

## CNC(=O)c1ccccc1Nc1nc(Nc2ccc(OC(=O)CCCCC(=O)NCCCC(O)(P(=O)(O)O)P(=O)(O)O)cc2OC)ncc1Cl
[1]
  Activity: Non-Toxic
[2]
  Activity: inactive

## CNC(=O)c1ccccc1Nc1nc(Nc2ccc(NC(=O)CCCCC(=O)NCCCC(O)(P(=O)(O)O)P(=O)(O)O)cc2OC)ncc1Cl
[3]
  IC50: 44.7 nM
[4]
  Activity: Non-Toxic
[5]
  Activity: Non-Toxic
[6]
  Activity: Non-Toxic
[7]
  Activity: Non-Toxic
[8]
  Activity: Non-Toxic
[9]
  Activity: Non-Toxic
[10]
  Activity: Non-Toxic
[11]
  Activity: Non-Toxic
[12]
  Activity: Non-Toxic
[13]
  Activity: Non-Toxic
[14]
  Activity: Non-Toxic
[2]
  Activity: Active
[15]
  Activity: Non-Toxic
[16]
  Activity: Non-Toxic
[17]
  Activity: Non-Toxic

## CNC(=O)c1ccccc1Nc1nc(Nc2ccc(N3CCOCC3)cc2OC)ncc1Cl
[3]
  IC50: 16.9 nM
[1]
  Activity: 15%
[2]
  Activity: Active

## CNC(=O)c1ccccc1Nc1nc(Nc2ccc(N3CCC(O)CC3)cc2OC)ncc1Cl
[3]
  IC50: 101 nM

## CNC(=O)c1ccccc1Nc1nc(Nc2ccc(N)cc2OC)ncc1Cl
[3]
  IC50: 43.5 nM

From ChEMBL document CHEMBL6127135, “Generation of BT-Amide, a Bone-Targeted Pyk2 Inhibitor, Effective via Oral Administration, for the Prevention of Glucocorticoid-Induced Bone Loss” (J Med Chem, 2024)
